Assay results from ChEMBL document CHEMBL3286311, “Novel and high affinity fluorescent ligands for the serotonin transporter based on (s)-citalopram” (ACS Med Chem Lett, 2014).
Calls of active or inactive are those of the source. The calls are words filed in the database; no cut-off is given here.

Key:
[1] = molecular target: T1, Sodium-dependent dopamine transporter (Homo sapiens, UniProt Q01959); assay: Inhibition of 2,5,6-[3H]-dopamine uptake at human DAT expressed in African green monkey COS7 cells at 10 uM incubated for 10 mins prior to radioligand addition measured after 5 mins by scintillation counting analysis; format: cell-based; conditions: COS-7
T1 sequence (Q01959 whole entry): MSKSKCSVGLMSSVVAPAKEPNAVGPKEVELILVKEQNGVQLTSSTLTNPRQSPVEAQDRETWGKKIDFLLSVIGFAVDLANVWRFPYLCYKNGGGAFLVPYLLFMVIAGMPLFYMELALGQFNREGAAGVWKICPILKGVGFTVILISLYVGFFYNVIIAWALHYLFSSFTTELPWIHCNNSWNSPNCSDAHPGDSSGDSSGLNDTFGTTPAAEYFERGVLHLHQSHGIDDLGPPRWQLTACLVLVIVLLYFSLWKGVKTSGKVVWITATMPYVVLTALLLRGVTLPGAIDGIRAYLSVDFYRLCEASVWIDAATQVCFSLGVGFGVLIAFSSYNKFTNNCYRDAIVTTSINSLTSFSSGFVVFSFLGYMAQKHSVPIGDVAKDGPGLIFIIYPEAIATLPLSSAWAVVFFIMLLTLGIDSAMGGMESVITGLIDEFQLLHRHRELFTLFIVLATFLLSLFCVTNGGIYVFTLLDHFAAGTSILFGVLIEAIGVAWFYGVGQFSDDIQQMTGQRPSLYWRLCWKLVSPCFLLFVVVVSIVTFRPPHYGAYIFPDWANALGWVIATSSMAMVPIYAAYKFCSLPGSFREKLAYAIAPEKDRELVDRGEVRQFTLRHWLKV

[2] = molecular target: T2, Sodium-dependent serotonin transporter (Homo sapiens, UniProt P31645); assay: Inhibition of 5-hydroxy[3H]tryptamine uptake at human SERT expressed in African green monkey COS7 cells incubated for 10 mins prior to radioligand addition measured after 5 mins by scintillation counting analysis; format: cell-based, COS-7
Target sequence in this assay (P31645 whole entry): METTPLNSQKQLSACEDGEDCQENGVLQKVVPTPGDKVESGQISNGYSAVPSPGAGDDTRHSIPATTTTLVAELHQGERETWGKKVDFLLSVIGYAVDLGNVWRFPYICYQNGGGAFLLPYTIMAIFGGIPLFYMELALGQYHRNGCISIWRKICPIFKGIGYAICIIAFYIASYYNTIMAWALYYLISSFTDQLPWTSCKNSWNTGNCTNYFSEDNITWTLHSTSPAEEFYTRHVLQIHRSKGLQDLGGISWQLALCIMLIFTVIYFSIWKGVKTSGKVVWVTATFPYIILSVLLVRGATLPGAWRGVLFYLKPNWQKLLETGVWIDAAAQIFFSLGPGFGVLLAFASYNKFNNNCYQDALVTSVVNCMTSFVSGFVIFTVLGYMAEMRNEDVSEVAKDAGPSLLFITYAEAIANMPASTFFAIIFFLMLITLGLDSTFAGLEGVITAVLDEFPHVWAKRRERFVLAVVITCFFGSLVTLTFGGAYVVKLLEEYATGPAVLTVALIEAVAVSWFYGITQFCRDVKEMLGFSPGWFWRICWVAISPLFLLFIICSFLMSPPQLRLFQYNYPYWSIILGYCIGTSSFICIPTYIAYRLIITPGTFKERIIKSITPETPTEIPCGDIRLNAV

[3] = molecular target: T2, Sodium-dependent serotonin transporter; assay: Displacement of [3H]-S-citalopram from human SERT expressed in African green monkey COS7 cells incubated for 10 mins prior to [3H]-S-citalopram addition measured after 2 hrs by scintillation counting analysis; format: cell-based, COS-7
Summary of the method: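 Competition binding at hSERT in transiently transfected COS7 cells with [3H]-S-citalopram (2 nM) as radioligand. IC50 came from nonlinear regression and was converted to Ki using a Kd for [3H]-S-citalopram determined in parallel. SE interval is from pKi ± SE. Values are means of three to four experiments, each in triplicate.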
Target sequence in this assay (P31645 whole entry): as above

[4] = molecular target: T3, Sodium-dependent noradrenaline transporter (Homo sapiens, UniProt P23975); assay: Inhibition of 2,5,6-[3H]-dopamine uptake at human NET expressed in African green monkey COS7 cells at 10 uM incubated for 10 mins prior to radioligand addition measured after 5 mins by scintillation counting analysis; format: cell-based; conditions: COS-7
T3 sequence (P23975 whole entry): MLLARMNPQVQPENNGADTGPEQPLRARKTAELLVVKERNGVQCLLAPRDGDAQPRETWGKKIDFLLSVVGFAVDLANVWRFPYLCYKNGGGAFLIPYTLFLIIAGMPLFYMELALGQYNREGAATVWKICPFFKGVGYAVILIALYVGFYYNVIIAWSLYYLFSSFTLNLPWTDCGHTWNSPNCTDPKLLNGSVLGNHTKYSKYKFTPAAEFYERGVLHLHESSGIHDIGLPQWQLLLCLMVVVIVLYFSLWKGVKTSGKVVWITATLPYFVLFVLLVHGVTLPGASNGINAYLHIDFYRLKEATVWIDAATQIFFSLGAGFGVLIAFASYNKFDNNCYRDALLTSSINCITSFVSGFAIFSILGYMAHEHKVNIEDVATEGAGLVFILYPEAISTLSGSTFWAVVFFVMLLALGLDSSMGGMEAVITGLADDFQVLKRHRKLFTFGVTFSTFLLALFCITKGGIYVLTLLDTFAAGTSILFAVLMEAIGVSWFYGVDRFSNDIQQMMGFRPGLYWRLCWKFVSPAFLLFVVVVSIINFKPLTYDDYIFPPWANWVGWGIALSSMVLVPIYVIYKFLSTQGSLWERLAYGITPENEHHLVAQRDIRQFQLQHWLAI

[5] = molecular target: T2, Sodium-dependent serotonin transporter; assay: Binding affinity to N-terminal EGFP-tagged SERT (unknown origin) expressed in HEK293 cells at 20 nM after 10 mins by confocal laser scanning microscopy; format: cell-based
Summary of the method: (§1)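 Live confocal imaging of HEK293 cells transiently expressing SERT with an N-terminal EGFP tag. Cells were incubated at room temperature with 20 nM ligand and imaged at 0, 1, 5, 10 or 20 min. Rhodamine signal was compared with the EGFP signal and merged with a transmission image. Paroxetine (100 μM) was coincubated as the specificity control. Three identical experiments were run.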
Target sequence in this assay (P31645 whole entry, looked up): as the sequence (P31645 whole entry) above

[6] = molecular target: T2, Sodium-dependent serotonin transporter; assay: Binding affinity to N-terminal EGFP-tagged SERT (unknown origin) expressed in HEK293 cells at 20 nM by confocal laser scanning microscopy; format: cell-based; conditions: TDE = time-dependent effect; summary of the method: as §1
Target sequence in this assay (P31645 whole entry, looked up): as the sequence (P31645 whole entry) above

[7] = molecular target: T2, Sodium-dependent serotonin transporter; assay: Selectivity ratio of ZP455 Ki to compound Ki for human SERT
Target sequence in this assay (P31645 whole entry, looked up): as the sequence (P31645 whole entry) above

[8] = molecular target: T2, Sodium-dependent serotonin transporter; assay: Binding affinity to N-terminal EGFP-tagged SERT (unknown origin) expressed in HEK293 cells at 20 nM after 10 mins by confocal laser scanning microscopy in presence of SERT inhibitor paroxetine; format: cell-based; summary of the method: as §1
Target sequence in this assay (P31645 whole entry, looked up): as the sequence (P31645 whole entry) above

[9] = molecular target: T3, Sodium-dependent noradrenaline transporter; assay: Inhibition of 2,5,6-[3H]-dopamine uptake at human NET expressed in African green monkey COS7 cells incubated for 10 mins prior to radioligand addition measured after 5 mins by scintillation counting analysis; format: cell-based, COS-7
Summary of the method: (§2)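 Uptake inhibition in transiently transfected COS7 cells, with 2,5,6-[3H]dopamine as substrate for both DAT and NET. IC50 came from nonlinear regression. Ki was calculated using the dopamine KM, which was determined in parallel. Values are means of three to four repeats, each in triplicate, with SE interval from pKI ± SE.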

[10] = molecular target: T1, Sodium-dependent dopamine transporter; assay: Inhibition of 2,5,6-[3H]-dopamine uptake at human DAT expressed in African green monkey COS7 cells incubated for 10 mins prior to radioligand addition measured after 5 mins by scintillation counting analysis; format: cell-based, COS-7; summary of the method: as §2

SMILES	inhibition [1]	Ki [2] [nM]	Ki [3] [nM]	inhibition [4]	Activity [5]	Activity [6]	Ratio Ki [7]	Activity [8]	Ki [9] [nM]	Ki [10] [nM]
CCN(CC)c1ccc2c(-c3ccc(S(=O)(=O)NCCCCCC(=O)NCCCN(C)CCC[C@@]4(c5ccc(F)cc5)OCc5cc(C#N)ccc54)cc3S(=O)(=O)[O-])c3ccc(=[N+](CC)CC)cc-3oc2c1	inactive	140	11	inactive						
CCN(CC)c1ccc2c(-c3ccc(S(=O)(=O)NCCCCCC(=O)NCc4ccc5c(c4)CO[C@@]5(CCCN(C)C)c4ccc(F)cc4)cc3S(=O)(=O)[O-])c3ccc(=[N+](CC)CC)cc-3oc2c1	inactive	34	3	inactive	Active	tde	75	inactive		
CCN(CC)c1ccc2c(-c3ccc(S(=O)(=O)NCCCCCC(=O)NCCCCCN(C)CCC[C@@]4(c5ccc(F)cc5)OCc5cc(C#N)ccc54)cc3S(=O)(=O)[O-])c3ccc(=[N+](CC)CC)cc-3oc2c1	inactive	250	180	inactive						
CCN(CC)c1ccc2c(-c3ccc(S(=O)(=O)NCCCCCC(=O)NCCCc4ccc5c(c4)CO[C@@]5(CCCN(C)C)c4ccc(F)cc4)cc3S(=O)(=O)[O-])c3ccc(=[N+](CC)CC)cc-3oc2c1	inactive	37	11	inactive						
CCN(CC)c1ccc2c(-c3ccc(S(=O)(=O)NCCCCCC(=O)NCCN4C5CCC4[C@@H](C(=O)OC)[C@@H](c4ccc(Cl)c(Cl)c4)C5)cc3S(=O)(=O)[O-])c3ccc(=[N+](CC)CC)cc-3oc2c1 (stereo not given in full)		94							91	20
CN(C)CCC[C@@]1(c2ccc(F)cc2)OCc2cc(C#N)ccc21	inactive			inactive						
